# Test system: MS2 coat protein
# Assay: apparent Kd, MS2 coat protein; higher = weaker binding; RNA-MaP array; theophylline 2 mM where present
# In short: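 Stalled E. coli RNA polymerase produced the designs on Illumina sequencing-chip clusters. SNAP-549-labelled MS2 coat protein was added from 0.7 or 1.5 nM, doubling to 3 µM, without and then with constant ligand, in 100 mM Tris-HCl pH 7.5, 80 mM KCl, 4 mM MgCl2, BSA, DTT, yeast tRNA and Tween-20. The apparent Kd is the median of filtered per-cluster fits of green signal normalised to red-channel RNA signal and control-cluster median Fmax.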
# [1] = designed as: OFF switch for theophylline, no ligand
# [2] = ligand present: theophylline, designed as: OFF switch for theophylline
# [3] = designed as: ON switch for theophylline, no ligand
# [4] = ligand present: theophylline, designed as: ON switch for theophylline
Sequence,apparent Kd [1] [nM],apparent Kd [2] [nM],apparent Kd [3] [nM],apparent Kd [4] [nM]
ACAUGAGGAUCACCCAUGUUCCUCAUUGAUACCAGUGAAUUUAGACGCCCUUGGCAGCGAGUUUUUUUAUAAGAAGUUUUUUUUU,660,1310,,
ACCUACACGGAGACGUGUAGGAGUAAUGAUACCAGCAUGGAGACAUGCCCUUGGCAGCGUUACAUGAGGAUCACCCAUGUGGUGC,21.1,483,,
ACGAACGAUAGUGAUACCAGACGUACAUGAGGAUCACCCAUGUUAUACACAUGGUUUAUUGUCCCUUGGCAGCACGUUAAGUUCG,274,295,,
ACUAGCGCACAUGAUACCAGCGACAUGAGGAUCACCCAUGUACGGCGUGUAUCGAAAGGUUGCCCUUGGCAGCAUGAUAGCGCUG,13.9,255,,
ACUCGGUAUGUCUAAUACCGAGAGUAUGAUACCAGUAUGGUGACAUACCCUUGGCAGCAUGGGACAUGAGGAUCACCCAUGUGUU,,,538,505
ACUCGGUGUUUGUUGCUCCGAGUGUAUGAUACCAGUUAGUUUUAUGGCCCUUGGCAGCAUAGGACAUGAGGAUCACCCAUGUGUU,,,32.6,45.7
AGACAUGAGGAUCACCCAUGUAGCAUGGAUACCAGAUCCAGAUUUAUCCCUUGGCAGCUGUGGUAAAGUGAUGGAUUGCUCCUAG,44.3,55.5,,
AGACAUGAGGAUCACCCAUGUAGUAUGGAUACCAGAUCCAGAUUUAUCCCUUGGCAGCUGUGGUACAGCGUUGCAUCGCUCCUAG,32.3,34.5,,
AGAUCUUUCGAAAGAAGGAUCUUGGCUGAUACCAGAGACGAAAGUCUCCCUUGGCAGCAGUGCCAACAUGAGGAUCACCCAUGUA,,,45.8,24.1
AGCAUGUUAUCAGAUACCAGACAUCUUUUAAAACAUAUUACAUGAGGAUCACCCAUGUUGGUCCCUUGGCAGCUGAAAUAUUUCA,,,272,39.8
AGCCUCAUACAUGAGGAUCACCCAUGUGAUACCAGUCAGGAAACUGACCCUUGGCAGCGCAUGAGGAUCACCCAUGUGCGAGGCA,43.5,192,,
AGCGUAUAGACGGAUACCAGCGCCAAUUAACAUGAGGAUCACCCAUGUAGUGUGGGUGGACGCCCUUGGCAGCCGAGUAUAGGUA,97.8,284,,
AGCUCAGAGAGUGAUACCAGACUACAUGAGGAUCACCCAUGUUACUUUUAAAUAUCAUGAGUCCCUUGGCAGCACAAGAAGAGCA,81,168,,
AGGAAACAACAUGAGGAUCACCCAUGUGAUACCAGUAUCAAAAGAUACCCUUGGCAGCACACAUGACAUGAGGAUCACCCAUGUA,,,41.4,84.4
AUAACAUGAGGAUCACCCAUGUAAGCAGAUACCAGCUAGGAAACUAGCCCUUGGCAGCUGCAAGGUGAUCCUAAUGCAGCUGCAA,154,119,,
AUAACAUGAGGAUCACCCAUGUAAGGUGAUACCAGACGAAGUAAAGUCCCUUGGCAGCACAAGCAUAGUUGCGAAUAUUGAUAGA,,,469,63.1
AUAACAUGAGGAUCACCCAUGUAAGGUGAUACCAGACGAAGUAAAGUCCCUUGGCAGCACAAGUAAAGUUACGAAUAUUGAUAGA,,,430,47.3
AUAAGUAAUGUUUCGUGUUUUAUUACAGAUACCAGACUAUACGUUGUCCCUUGGCAGCUGGAUUACAUGAGGAUCACCCAUGUUG,19.5,35.1,,
AUCCUCUAGAAUGAUACCAGACCAAACAUGAGGAUCACCCAUGUAUCAGGCAAUUGUUACGUCCCUUGGCAGCAUGUAUGCCGAC,,,27.7,28.1
AUCUCAUAGAGUGAUACCAGACUACAUGAGGAUCACCCAUGUUAGAUUUAAAUAUCAUUUGUCCCUUGGCAGCACAUUAAGUACA,,,12.9,11.5

Sequence,apparent Kd [1] [nM],apparent Kd [2] [nM],apparent Kd [3] [nM],apparent Kd [4] [nM]
AUGUAAGUGGUGUCACUGUGGUCUAGUGAUACCAGUAUCGAAAGAUACCCUUGGCAGCGCUAGAACAUGAGGAUCACCCAUGUUU,68.8,34.3,,
AUUAUCAUGGUCAUAUAUAUUUCGUCAGAUACCAGACUAGAUAUAGUCCCUUGGCAGCUGUUACAUGAGGAUCACCCAUGUUAUU,121,44.5,,
AUUUAUUGUCGUGAUACCAGACAUACAUGAGGAUCACCCAUGUUAAGUAACUUUUUUCAGGUCCCUUGGCAGCACUUUUUAAUUA,,,17.3,13.9
CAUAAUUUAUCCUAUAAAACUAUUAGUGAUACCAGCACCUCAUGAUGCCCUUGGCAGCACUUACAUGAGGAUCACCCAUGUUUUA,,,172,214
CAUAUUGUAACUGAUACCAGUGUACUGACAUGAGGAUCACCCAUGUUGGGUUUUGUUGUACACCCUUGGCAGCAGAAUCAAUAUG,68.7,89.2,,
CCAUAAGUAACUGAUACCAGUGUACUGACAUGAGGAUCACCCAUGUUGGGUUUUGUUGUACACCCUUGGCAGCAGAAUCUUGUGG,63,90.3,,
CCUCAUGUGUAUCACCACAUGAGUGGUGAUACCAGCAUCGAAAGAUGCCCUUGGCAGCACCAACAUGAGGAUCACCCAUGUAAUA,,,352,101
CGGUUUGUGAUGGAUACCAGCAGAGAAAAUGUUUAUCCUAACAUGAGGAUCACCCAUGUGUGCCCUUGGCAGCUGUUGUGGGCUG,50.5,84.9,,
CGUAUUGUAACUGAUACCAGUGUACUGACAUGAGGAUCACCCAUGUUGGGUUUUGUUGUACACCCUUGGCAGCAGAAUCAAUACG,68.7,122,,
CUCCGAGGCUAUACUAUACGCCUUUGUGAUACCAGAAUAAAUAUAUUCCCUUGGCAGCAUCACAUGAGGAUCACCCAUGUGCCAU,,,11.7,18
CUCGAGGCCGGUGAUACCAGACACGAAACUAUACAUGAGGAUCACCCAUGUCAAACAACGGUCCCUUGGCAGCAUGGGUGUAUCC,,,68.9,64.5
CUUAUAGUAACUGAUACCAGUGUACUGACAUGAGGAUCACCCAUGUUGGGUUUUGUUGUACACCCUUGGCAGCAGAAUCUAUAAG,69.5,86.6,,
GAGCUGAUGUAGAAAUUUUAUUUAUGAGAUACCAGUACAGAAAUGUACCCUUGGCAGCUCAUUUUUACAUGAGGAUCACCCAUGU,12.5,13.8,,
GAUGAACUAUUUGAUACCAGACUACAUGAGGAUCACCCAUGUGAGUUUAUACUUCUGUCAGUCCCUUGGCAGCAAAUAGUUUAUC,19.2,123,,
GAUGAACUAUUUGAUACCAGACUACAUGAGGAUCACCCAUGUGAGUUUCGUCCUCUGCCAGUCCCUUGGCAGCAAAUAGUUUAUC,18.9,194,,
GAUGAUAUUGCAGAUACCAGACACAUGAGGAUCACCCAUGUCGCUGGGUUACUGGAUCGUGUCCCUUGGCAGCUGCGAUAUCAUC,286,69.4,,
GAUGAUAUUGCAGAUACCAGACACAUGAGGAUCACCCAUGUCGCUGGGUUACUGGGUCGUGUCCCUUGGCAGCUGCGAUAUCAUC,44,339,,
GCACCAGGUACGGAUACCAGACGUUGCCAAACAGGGUGACAUGAGGAUCACCCAUGUACUGUCCCUUGGCAGCCGUACCUGGUGC,22.3,653,,
GCACCAGGUACGGAUACCAGCUAUAGGCCCAAUGGGCGACAUGAGGAUCACCCAUGUGAUGGCCCUUGGCAGCUGUACCUGGUGC,,,211,24.1
GCACGACAUGAGGAUCACCCAUGUGCAGAUACCAGUAAUGUAUAUUACCCUUGGCAGCUGAGUAGAUCUGGAGGGCUAUAGGUAA,,,13.8,20.8
